Results published in ChEMBL document CHEMBL1800056, “Discovery of 2-(6-{[(6-fluoroquinolin-2-yl)methyl]amino}bicyclo[3.1.0]hex-3-yl)-N-hydroxypyrimidine-5-carboxamide (CHR-3996), a class I selective orally active histone deacetylase inhibitor” (J Med Chem, 2010).
Active and inactive are the calls of the source. The rule behind the calls is not given here.

Assays:
Histone deacetylase 1 = Histone deacetylase 1 (Homo sapiens, UniProt Q13547); experiment: Inhibition of human recombinant HDAC1 using fluor de Lys as substrate by fluorometric analysis
Histone deacetylase 1, sequence (Q13547 whole entry): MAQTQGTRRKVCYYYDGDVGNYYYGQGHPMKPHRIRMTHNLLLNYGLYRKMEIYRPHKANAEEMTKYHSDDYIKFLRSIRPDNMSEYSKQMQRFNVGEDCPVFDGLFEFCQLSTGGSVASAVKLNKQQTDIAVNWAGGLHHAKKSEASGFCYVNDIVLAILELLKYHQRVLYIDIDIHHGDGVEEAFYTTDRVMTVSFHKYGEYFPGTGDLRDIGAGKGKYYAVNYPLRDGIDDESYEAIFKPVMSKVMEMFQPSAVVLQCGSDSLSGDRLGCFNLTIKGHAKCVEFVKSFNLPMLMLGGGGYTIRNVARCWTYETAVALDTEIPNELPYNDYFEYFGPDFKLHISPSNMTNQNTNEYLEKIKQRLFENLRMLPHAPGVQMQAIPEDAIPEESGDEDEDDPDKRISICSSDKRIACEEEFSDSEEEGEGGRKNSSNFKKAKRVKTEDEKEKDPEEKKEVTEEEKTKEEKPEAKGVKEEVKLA

HepG2 = experiment: Antiproliferative activity against human HepG2 cells after 72 hrs by WST-1 assay; assay type: functional; settings: Homo sapiens, HepG2, 72 h
How it was run: (§1)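 Cells seeded at (1-5) × 10³/well in serum-containing medium for 24 h at 37 °C, 5% CO₂. Inhibitor added at 0.6-10000 nM for 72 h, with WST-1 pulse over the final 4 h. Formazan read at 450 nm (reference 650 nm). Expressed as % inhibition of vehicle response; GI50 is the concentration inhibiting 50% of vehicle response; n = 6 replicates.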

[1] = AUC (0 to t) in plasma of CD1 mouse at 3 mg/kg, po; assay type: ADME, organism-based; parameters: dose 3 mg/kg, route oral
How it was run: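 Oral cassette PK in CD1 mice: four compounds per cassette, each at 3 mg/kg po. AUC0-t (ng h/mL) measured in plasma and spleen; spleen/plasma AUC ratio reported.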

Cytochrome P450 2C19 = Cytochrome P450 2C19 (Homo sapiens, UniProt P33261); experiment: Inhibition of CYP2C19; assay type: ADME
Cytochrome P450 2C19, sequence (P33261 whole entry): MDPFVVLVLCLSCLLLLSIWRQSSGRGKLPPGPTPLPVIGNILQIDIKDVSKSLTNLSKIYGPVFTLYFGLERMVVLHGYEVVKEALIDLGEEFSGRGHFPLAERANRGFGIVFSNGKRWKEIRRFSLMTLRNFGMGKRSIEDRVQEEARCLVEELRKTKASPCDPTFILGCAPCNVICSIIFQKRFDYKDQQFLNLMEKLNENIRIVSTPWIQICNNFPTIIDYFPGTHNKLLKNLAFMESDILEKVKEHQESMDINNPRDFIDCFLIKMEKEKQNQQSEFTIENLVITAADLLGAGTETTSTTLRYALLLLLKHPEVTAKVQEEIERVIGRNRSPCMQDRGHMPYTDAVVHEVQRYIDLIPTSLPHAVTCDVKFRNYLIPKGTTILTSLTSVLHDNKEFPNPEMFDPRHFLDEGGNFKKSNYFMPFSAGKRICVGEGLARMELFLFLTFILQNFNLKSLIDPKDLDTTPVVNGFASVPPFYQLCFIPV

HCT-116 [2] = experiment: Cell cycle arrest in human HCT116 cells assessed as accumulation at G2/M phase at 300 nM after 15 hrs by propidium iodide staining based flow cytometric analysis; assay type: functional
COR-L23 [3] = experiment: Antiproliferative activity against doxorubicin-resistant human COR-L23 cells after 72 hrs by WST-1 assay; assay type: functional; settings: Homo sapiens, COR-L23, 72 h; how it was run: as §1
Cytochrome P450 3A4 [4] = target: T1, Cytochrome P450 3A4 (Homo sapiens, UniProt P08684); experiment: Inhibition of CYP3A4 at < 10 uM; assay type: ADME
T1 sequence (P08684 whole entry): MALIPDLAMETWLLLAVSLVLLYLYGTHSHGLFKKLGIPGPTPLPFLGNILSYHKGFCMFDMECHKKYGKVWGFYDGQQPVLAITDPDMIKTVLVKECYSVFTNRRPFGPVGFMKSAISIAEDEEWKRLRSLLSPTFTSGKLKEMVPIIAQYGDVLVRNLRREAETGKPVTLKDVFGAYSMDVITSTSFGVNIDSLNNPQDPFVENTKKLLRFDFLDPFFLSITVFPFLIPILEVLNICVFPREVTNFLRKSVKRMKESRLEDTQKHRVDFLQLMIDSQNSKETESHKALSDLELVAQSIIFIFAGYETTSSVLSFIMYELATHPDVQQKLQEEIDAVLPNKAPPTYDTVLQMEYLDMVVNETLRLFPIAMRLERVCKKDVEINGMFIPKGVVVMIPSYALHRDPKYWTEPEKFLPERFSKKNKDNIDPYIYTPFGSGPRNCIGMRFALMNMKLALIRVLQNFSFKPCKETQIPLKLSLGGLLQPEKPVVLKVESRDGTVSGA

Histone deacetylase 5 = Histone deacetylase 5 (Homo sapiens, UniProt Q9UQL6); experiment: Inhibition of human recombinant HDAC5 using fluor de Lys as substrate by fluorometric analysis
Histone deacetylase 5, sequence (Q9UQL6 whole entry): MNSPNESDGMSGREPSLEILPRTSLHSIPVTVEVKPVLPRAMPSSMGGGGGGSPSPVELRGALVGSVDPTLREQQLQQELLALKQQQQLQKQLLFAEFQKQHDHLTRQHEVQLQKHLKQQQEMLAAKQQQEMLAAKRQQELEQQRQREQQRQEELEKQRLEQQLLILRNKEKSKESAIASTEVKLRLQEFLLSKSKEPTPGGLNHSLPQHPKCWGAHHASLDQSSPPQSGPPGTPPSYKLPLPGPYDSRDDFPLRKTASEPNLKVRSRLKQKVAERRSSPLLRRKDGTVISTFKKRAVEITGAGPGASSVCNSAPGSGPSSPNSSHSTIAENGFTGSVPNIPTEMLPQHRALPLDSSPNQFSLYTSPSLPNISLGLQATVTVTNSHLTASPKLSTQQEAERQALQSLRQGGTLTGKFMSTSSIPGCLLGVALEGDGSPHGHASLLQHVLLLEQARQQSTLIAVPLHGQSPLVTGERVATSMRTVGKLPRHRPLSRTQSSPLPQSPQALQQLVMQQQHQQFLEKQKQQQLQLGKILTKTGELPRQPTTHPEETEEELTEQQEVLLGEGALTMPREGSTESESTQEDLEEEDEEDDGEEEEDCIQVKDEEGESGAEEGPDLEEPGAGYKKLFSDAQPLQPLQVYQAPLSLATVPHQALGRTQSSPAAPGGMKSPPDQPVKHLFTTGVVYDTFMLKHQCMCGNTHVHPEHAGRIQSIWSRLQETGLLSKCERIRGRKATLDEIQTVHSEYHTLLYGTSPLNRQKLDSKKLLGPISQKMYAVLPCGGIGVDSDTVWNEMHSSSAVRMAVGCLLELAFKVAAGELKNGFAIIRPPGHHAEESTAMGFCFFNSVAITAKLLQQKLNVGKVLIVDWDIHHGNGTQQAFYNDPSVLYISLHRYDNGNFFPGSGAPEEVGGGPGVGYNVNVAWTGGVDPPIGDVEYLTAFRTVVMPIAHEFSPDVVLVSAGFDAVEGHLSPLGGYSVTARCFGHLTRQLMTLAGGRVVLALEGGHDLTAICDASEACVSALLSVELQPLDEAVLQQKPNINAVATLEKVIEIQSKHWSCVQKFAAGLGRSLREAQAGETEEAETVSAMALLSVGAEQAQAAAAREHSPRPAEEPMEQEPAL

HCT-116 [5] = experiment: Induction of apoptosis in human HCT116 cells assessed as PARP cleavage after 30 hrs by Western blot analysis; assay type: functional, cell-based
How it was run: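 HCT116 cells seeded at 2 × 10⁴ cells/mL and treated 24 h later for 30 h. RIPA lysates run at 10 μg/lane on 4-12% gels. Blotted with antibodies to PARP and cleaved PARP (1:1000); GAPDH as loading control; ECL detection.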

U-937 = experiment: Antiproliferative activity against human U937 cells after 72 hrs by WST-1 assay; assay type: functional; settings: Homo sapiens, U-937, 72 h; how it was run: as §1
COR-L23 [6] = experiment: Antiproliferative activity against human COR-L23 cells after 72 hrs by WST-1 assay; assay type: functional; settings: Homo sapiens, COR-L23, 72 h; how it was run: as §1
PC-3 = experiment: Antiproliferative activity against human PC3 cells after 72 hrs by WST-1 assay; assay type: functional; settings: PC-3, 72 h; how it was run: as §1
HCT-116 [7] = experiment: Cell cycle arrest in human HCT116 cells assessed as accumulation at G1 phase at 300 nM after 15 hrs by propidium iodide staining based flow cytometric analysis; assay type: functional
HuT78 = experiment: Antiproliferative activity against human HUT78 cells after 72 hrs by WST-1 assay; assay type: functional; settings: HuT78, 72 h
How it was run: (§2)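 Cells seeded at (1-5) × 10³/well in serum-containing medium for 24 h at 37 °C, 5% CO₂. Inhibitor added at 0.6-10000 nM for 72 h, with WST-1 pulse over the final 4 h. Formazan read at 450 nm (reference 650 nm).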

DU-145 = experiment: Antiproliferative activity against human DU145 cells after 72 hrs by WST-1 assay; assay type: functional; settings: DU-145, 72 h; how it was run: as §2
Spleen = experiment: Ratio of AUC (0 to t) in spleen to plasma of CD1 mouse at 3 mg/kg, po; settings: in vivo
HCT-116 [8] = experiment: Cell cycle arrest in human HCT116 cells assessed as accumulation at sub-G1 phase at 300 nM after 15 hrs by propidium iodide staining based flow cytometric analysis; assay type: functional
MIA PaCa-2 = experiment: Antiproliferative activity against human MIAPaCa2 cells after 72 hrs by WST-1 assay; assay type: functional; settings: Homo sapiens, MIA PaCa-2, 72 h; how it was run: as §1
MOLT-4 = experiment: Antiproliferative activity against human MOLT4 cells after 72 hrs by WST-1 assay; assay type: functional; settings: Homo sapiens, MOLT-4, 72 h; how it was run: as §1
Cytochrome P450 3A4 [9] = target: T1, Cytochrome P450 3A4; experiment: Inhibition of CYP3A4; assay type: ADME
HCT-116 [10] = experiment: Antiproliferative activity against human HCT116 cells after 72 hrs by WST-1 assay; assay type: functional; settings: Homo sapiens, HCT-116, 72 h; how it was run: as §1
[11] = Clearance in dog at 1 mg/kg, iv; assay type: ADME, organism-based, Canis lupus familiaris; parameters: dose 1 mg/kg, route intravenous; settings: in vivo
How it was run: (§3)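 Dog single dose: iv 1 mg/kg in 5% DMSO-HPβC (11.25% w/v); po 10 mg/kg in 5% DMSO-saline. AUC0-t in ng h/mL, clearance in (mL/min)/kg, t1/2 in h, F in %.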

HCT-116 [12] = experiment: Cell cycle arrest in human HCT116 cells assessed as accumulation at S phase at 300 nM after 15 hrs by propidium iodide staining based flow cytometric analysis; assay type: functional
A549 = experiment: Antiproliferative activity against human A549 cells after 72 hrs by WST-1 assay; assay type: functional; settings: Homo sapiens, A549, 72 h; how it was run: as §1
[13] = Clearance in mouse liver microsomes assessed as compound remaining after 30 mins; assay type: ADME, Microsome; settings: read-out: Activity
Histone deacetylase 3 = Histone deacetylase 3 (Homo sapiens, UniProt O15379); experiment: Inhibition of human recombinant HDAC3 using fluor de Lys as substrate by fluorometric analysis
Histone deacetylase 3, sequence (O15379 whole entry): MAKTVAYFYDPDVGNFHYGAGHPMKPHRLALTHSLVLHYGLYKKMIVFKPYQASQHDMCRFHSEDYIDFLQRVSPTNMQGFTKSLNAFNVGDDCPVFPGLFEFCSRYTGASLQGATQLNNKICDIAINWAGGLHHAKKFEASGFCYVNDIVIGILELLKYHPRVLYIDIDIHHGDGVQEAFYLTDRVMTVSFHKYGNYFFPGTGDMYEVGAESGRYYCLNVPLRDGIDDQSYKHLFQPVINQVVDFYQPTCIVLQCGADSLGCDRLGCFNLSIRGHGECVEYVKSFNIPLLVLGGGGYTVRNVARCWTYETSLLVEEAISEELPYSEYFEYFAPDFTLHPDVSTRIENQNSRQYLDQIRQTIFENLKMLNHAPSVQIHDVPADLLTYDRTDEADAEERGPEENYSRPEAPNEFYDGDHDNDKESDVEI

[14] = Ratio of GI50 for human HCT116 cells to IC50 for HDAC in human HeLa cell nuclear extracts
How it was run: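 Cell/enzyme ratio = HCT116 GI50 divided by HDAC IC50. Enzyme: HeLa nuclear extract (10 μg protein), 5 min preincubation, then Fluor de Lys substrate 62.5 μM, 15 min at room temperature. Stopped with developer containing trichostatin A; fluorescence ex 355/em 455 nm; eight concentrations in duplicate. Cells: HCT116, 72 h exposure (0.6-10000 nM), WST-1 read at 450 nm, n = 6.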

LoVo = experiment: Antiproliferative activity against human LoVo cells after 72 hrs by WST-1 assay; assay type: functional; settings: Homo sapiens, LoVo, 72 h; how it was run: as §1
[15] = Oral bioavailability in dog at 10 mg/kg; assay type: ADME, organism-based, Canis lupus familiaris; settings: in vivo; how it was run: as §3
A2780 = experiment: Antiproliferative activity against human A2780 cells after 72 hrs by WST-1 assay; assay type: functional; settings: Homo sapiens, A2780, 72 h; how it was run: as §1
Histone deacetylase = experiment: Inhibition of HDAC in human HeLa cells nuclear extract using fluor de Lys as substrate preincubated for 5 mins by fluorometric analysis; assay type: cell-based
MG-63 = experiment: Antiproliferative activity against human MG63 cells after 72 hrs by WST-1 assay; assay type: functional; settings: Homo sapiens, MG-63, 72 h; how it was run: as §1
Cytochrome P450 2D6 = Cytochrome P450 2D6 (Homo sapiens, UniProt P10635); experiment: Inhibition of CYP2D6 at < 10 uM; assay type: ADME
Cytochrome P450 2D6, sequence (P10635 whole entry): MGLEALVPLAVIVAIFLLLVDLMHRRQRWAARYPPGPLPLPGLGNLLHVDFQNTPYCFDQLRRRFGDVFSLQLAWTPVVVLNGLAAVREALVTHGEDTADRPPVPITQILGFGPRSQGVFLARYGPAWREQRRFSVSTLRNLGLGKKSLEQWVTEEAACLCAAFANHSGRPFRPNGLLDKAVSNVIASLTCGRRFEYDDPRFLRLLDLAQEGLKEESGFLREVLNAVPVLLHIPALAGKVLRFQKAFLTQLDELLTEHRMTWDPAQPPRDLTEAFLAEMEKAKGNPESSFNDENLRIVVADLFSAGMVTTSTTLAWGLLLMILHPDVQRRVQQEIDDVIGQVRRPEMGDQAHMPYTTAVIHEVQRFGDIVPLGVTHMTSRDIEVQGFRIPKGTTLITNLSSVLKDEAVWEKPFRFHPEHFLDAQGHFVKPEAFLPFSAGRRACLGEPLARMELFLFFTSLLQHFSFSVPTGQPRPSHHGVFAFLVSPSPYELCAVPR

[16] = AUC (0 to t) in dog at 1 mg/kg, iv; assay type: ADME, organism-based, Canis lupus familiaris; parameters: dose 1 mg/kg, route intravenous; settings: plasma; how it was run: as §3
[17] = Clearance in human liver microsomes assessed as compound remaining after 30 mins; assay type: ADME, Microsome; settings: read-out: Activity
Histone deacetylase 2 = Histone deacetylase 2 (Homo sapiens, UniProt Q92769); experiment: Inhibition of human recombinant HDAC2 using fluor de Lys as substrate by fluorometric analysis
Histone deacetylase 2, sequence (Q92769 whole entry): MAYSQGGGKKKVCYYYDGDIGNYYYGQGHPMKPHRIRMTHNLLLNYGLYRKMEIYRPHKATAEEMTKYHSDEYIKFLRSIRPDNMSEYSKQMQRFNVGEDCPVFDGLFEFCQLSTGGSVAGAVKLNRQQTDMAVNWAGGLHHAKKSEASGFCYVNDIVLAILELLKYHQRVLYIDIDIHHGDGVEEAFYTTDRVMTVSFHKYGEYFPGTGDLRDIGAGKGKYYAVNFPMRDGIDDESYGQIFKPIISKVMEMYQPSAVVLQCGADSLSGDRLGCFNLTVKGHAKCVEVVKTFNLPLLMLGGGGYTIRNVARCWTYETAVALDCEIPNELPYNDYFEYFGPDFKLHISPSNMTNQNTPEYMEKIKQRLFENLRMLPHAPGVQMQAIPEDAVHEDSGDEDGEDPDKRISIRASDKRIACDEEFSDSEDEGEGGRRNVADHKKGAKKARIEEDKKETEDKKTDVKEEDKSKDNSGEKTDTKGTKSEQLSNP

Structure (SMILES) | IC50 (Histone deacetylase 1) [nM] | GI50 (HepG2) [nM] | AUC(0-t) [1] [ng·h/mL] | IC50 (Cytochrome P450 2C19) [nM] | Activity (HCT-116 [2]) [%] | GI50 (COR-L23 [3]) [nM] | inhibition (INH) (Cytochrome P450 3A4 [4]) | IC50 (Histone deacetylase 5) [nM] | Activity (HCT-116 [5]) | GI50 (U-937) [nM] | GI50 (COR-L23 [6]) [nM] | GI50 (PC-3) [nM] | Activity (HCT-116 [7]) [%] | GI50 (HuT78) [nM] | GI50 (DU-145) [nM] | Ratio (Spleen) | Activity (HCT-116 [8]) [%] | GI50 (MIA PaCa-2) [nM] | GI50 (MOLT-4) [nM] | IC50 (Cytochrome P450 3A4 [9]) [nM] | also measured
O=C(NO)c1cnc(N2C[C@@H]3[C@H](C2)[C@H]3NCc2ccc3cc(F)ccc3n2)nc1 [NANATINOSTAT] | 3 | 230 | 93 | > 50000 | 48 | 560 | Not Active | 200 | Active | 52 | 105 | 160 | 21 | 31 | 48 | 8.3 | 21 | 280 | 31 | 10000 | GI50 (HCT-116 [10]): 72 nM; clearance [11]: 70 mL/min/kg; Activity (HCT-116 [12]): 10%; GI50 (A549): 250 nM; remaining at 0.5 h [13]: 31%; IC50 (Histone deacetylase 3): 7 nM; Ratio [14]: 9; GI50 (LoVo): 140 nM; bioavailability [15]: 40%; GI50 (A2780): 210 nM; IC50 (Histone deacetylase): 8 nM; Ki (Histone deacetylase): 4.8 nM; GI50 (MG-63): 750 nM; inhibition (INH) (Cytochrome P450 2D6): Not Active; AUC(0-t) [16]: 241 ng·h/mL; remaining at 0.5 h [17]: 21%; IC50 (Histone deacetylase 2): 4 nM
O=C(NO)c1cnc(N2C[C@@H]3[C@H](C2)[C@H]3NCc2ccc(Cl)cc2)nc1 | 6 | 470 | 58 | 50000 | 33 | 1100 | Not Active | 500 | Active | 120 | 210 | 260 | 33 | 60 | 92 | 7.5 | 23 | 620 | 71 | > 50000 | GI50 (HCT-116 [10]): 210 nM; clearance [11]: 63 mL/min/kg; Activity (HCT-116 [12]): 11%; GI50 (A549): 500 nM; remaining at 0.5 h [13]: 43%; IC50 (Histone deacetylase 3): 10 nM; Ratio [14]: 16; GI50 (LoVo): 310 nM; bioavailability [15]: 56%; GI50 (A2780): 410 nM; IC50 (Histone deacetylase): 13 nM; GI50 (MG-63): 1600 nM; inhibition (INH) (Cytochrome P450 2D6): Not Active; AUC(0-t) [16]: 265 ng·h/mL; remaining at 0.5 h [17]: 38%; IC50 (Histone deacetylase 2): 14 nM
